Measurements from paper PMC6403082 (International Journal of Neuropsychopharmacology, 2018).
Like-named read-outs stand apart in the source and are kept apart here. Peptide text beside a SMILES is read from it.

Tests used:
NMDA, PCP = assay: Radioligand displacement, NMDA PCP site; format: binding; details: 30 μM test compound
NMDA, polyamine = assay: Radioligand displacement, NMDA polyamine site; format: binding; details: 30 μM test compound
NMDA, MK-801 = assay: Radioligand displacement, NMDA MK-801 site; format: binding; details: 30 μM test compound; inhibition >50% considered meaningful
NMDA, glutamate = assay: Radioligand displacement, NMDA glutamate site; format: binding; details: 30 μM test compound
NMDA, glycine = NMDA, glycine (Homo sapiens, UniProt Q05586); assay: Radioligand displacement, NMDA glycine site; format: binding; details: 30 μM test compound
[1] = system: NMDAR in rat primary cortical neurons; assay: Intracellular Ca2+ influx; format: cell-based; details: for Effect on 10 μM NMDA-induced calcium response: 300 μM 7-CK or 10 μM MDL; for EC50: rat primary cortical neurons
[2] = system: NMDAR current in rat cortical slices; details: 100 μM 7-CK; ref Kemp et al., 1988; cited from earlier work
[3] = target: mutant NR1-NR2B receptors (NR1 F484A/T518L) (Homo sapiens, UniProt Q05586+Q13224, F484A/T518L); assay: [3H] MK-801 binding at glycine-site mutant NR1-NR2B; format: biochemical; details: NR1 F484A/T518L loss-of-function glycine-site mutant vs wild-type NR1-NR2B
Chain of mutant NR1-NR2B receptors (NR1 F484A/T518L) (Q13224 27-1484, other chains not shown): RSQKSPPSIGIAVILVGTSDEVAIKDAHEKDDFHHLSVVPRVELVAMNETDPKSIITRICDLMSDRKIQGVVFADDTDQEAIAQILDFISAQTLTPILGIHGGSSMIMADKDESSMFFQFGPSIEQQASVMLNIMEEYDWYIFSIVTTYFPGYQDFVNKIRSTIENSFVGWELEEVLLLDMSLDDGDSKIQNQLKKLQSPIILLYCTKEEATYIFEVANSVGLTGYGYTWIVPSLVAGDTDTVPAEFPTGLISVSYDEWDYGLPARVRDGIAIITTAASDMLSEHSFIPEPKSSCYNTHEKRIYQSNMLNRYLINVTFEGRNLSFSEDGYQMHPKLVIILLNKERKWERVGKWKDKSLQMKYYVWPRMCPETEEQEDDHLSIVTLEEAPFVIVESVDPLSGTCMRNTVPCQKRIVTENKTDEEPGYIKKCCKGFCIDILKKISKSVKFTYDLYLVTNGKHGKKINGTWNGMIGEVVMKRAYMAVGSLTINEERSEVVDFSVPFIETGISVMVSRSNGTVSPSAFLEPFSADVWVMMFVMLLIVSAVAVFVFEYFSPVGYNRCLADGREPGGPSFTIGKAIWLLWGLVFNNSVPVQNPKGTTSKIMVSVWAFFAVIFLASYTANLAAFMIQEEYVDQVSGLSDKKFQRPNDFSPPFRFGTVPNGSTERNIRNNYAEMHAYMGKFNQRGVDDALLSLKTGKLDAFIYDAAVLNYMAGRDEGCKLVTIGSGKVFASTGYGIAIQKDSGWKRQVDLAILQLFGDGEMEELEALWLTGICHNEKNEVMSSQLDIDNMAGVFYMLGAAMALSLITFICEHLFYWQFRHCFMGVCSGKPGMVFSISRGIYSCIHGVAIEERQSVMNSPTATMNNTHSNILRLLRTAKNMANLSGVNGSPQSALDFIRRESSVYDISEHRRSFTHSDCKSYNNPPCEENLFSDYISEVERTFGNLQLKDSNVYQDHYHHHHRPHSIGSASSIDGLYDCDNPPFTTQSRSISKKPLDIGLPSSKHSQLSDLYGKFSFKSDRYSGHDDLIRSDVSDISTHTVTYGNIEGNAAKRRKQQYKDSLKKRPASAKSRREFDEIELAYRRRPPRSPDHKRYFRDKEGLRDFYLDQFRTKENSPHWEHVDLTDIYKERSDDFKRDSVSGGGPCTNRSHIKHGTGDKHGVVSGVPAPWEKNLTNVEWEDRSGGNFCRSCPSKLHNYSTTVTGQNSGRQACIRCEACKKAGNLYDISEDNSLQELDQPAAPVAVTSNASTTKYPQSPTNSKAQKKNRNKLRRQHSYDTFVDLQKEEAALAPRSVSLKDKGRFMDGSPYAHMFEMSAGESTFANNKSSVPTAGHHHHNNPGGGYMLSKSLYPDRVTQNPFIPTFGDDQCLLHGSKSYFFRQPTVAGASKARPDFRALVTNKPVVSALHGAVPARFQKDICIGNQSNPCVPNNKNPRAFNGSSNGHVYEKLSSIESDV
How it was run: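 Crude membranes from transiently transfected HEK cells (NR1-NR2B, wild-type or NR1 F484A/T518L glycine-site mutant), washed in 10 mM Tris·acetate pH 7.4, homogenised, pelleted at 51 500 × g, all at 4°C. […] Then […] [3H] MK-801 (22.5 Ci/mmol) added for 15 min (nonequilibrium), and filtered. n = 18, 2-tailed t test.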

[4] = mPFC microdialysis of rapastinel; format: in vivo; details: rat, sc
How it was run: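 Freely moving rats had guide cannulae implanted in mPFC (AP +3.2, L +0.5, V −1.5 mm from bregma/dura). After 7 days of recovery, a probe was inserted (3-mm membrane, 50 kDa cutoff) and perfused with aCSF at 1 μL/min (148 NaCl, 4 KCl, 0.8 MgCl2, 1.4 CaCl2, 1.2 Na2HPO4, 0.3 NaH2PO4 mM; pH 7.2). Test compound was given s.c. in sterile saline.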

[5] = target: mutant NR2B (R393E) NMDAR in HEK293 cells (Homo sapiens, UniProt Q05586+Q13224, R393E); assay: Intracellular calcium response in HEK cells, NR2B R393E; format: cell-based
Chain of mutant NR2B (R393E) NMDAR in HEK293 cells (Q13224 27-1484 R393E, other chains not shown): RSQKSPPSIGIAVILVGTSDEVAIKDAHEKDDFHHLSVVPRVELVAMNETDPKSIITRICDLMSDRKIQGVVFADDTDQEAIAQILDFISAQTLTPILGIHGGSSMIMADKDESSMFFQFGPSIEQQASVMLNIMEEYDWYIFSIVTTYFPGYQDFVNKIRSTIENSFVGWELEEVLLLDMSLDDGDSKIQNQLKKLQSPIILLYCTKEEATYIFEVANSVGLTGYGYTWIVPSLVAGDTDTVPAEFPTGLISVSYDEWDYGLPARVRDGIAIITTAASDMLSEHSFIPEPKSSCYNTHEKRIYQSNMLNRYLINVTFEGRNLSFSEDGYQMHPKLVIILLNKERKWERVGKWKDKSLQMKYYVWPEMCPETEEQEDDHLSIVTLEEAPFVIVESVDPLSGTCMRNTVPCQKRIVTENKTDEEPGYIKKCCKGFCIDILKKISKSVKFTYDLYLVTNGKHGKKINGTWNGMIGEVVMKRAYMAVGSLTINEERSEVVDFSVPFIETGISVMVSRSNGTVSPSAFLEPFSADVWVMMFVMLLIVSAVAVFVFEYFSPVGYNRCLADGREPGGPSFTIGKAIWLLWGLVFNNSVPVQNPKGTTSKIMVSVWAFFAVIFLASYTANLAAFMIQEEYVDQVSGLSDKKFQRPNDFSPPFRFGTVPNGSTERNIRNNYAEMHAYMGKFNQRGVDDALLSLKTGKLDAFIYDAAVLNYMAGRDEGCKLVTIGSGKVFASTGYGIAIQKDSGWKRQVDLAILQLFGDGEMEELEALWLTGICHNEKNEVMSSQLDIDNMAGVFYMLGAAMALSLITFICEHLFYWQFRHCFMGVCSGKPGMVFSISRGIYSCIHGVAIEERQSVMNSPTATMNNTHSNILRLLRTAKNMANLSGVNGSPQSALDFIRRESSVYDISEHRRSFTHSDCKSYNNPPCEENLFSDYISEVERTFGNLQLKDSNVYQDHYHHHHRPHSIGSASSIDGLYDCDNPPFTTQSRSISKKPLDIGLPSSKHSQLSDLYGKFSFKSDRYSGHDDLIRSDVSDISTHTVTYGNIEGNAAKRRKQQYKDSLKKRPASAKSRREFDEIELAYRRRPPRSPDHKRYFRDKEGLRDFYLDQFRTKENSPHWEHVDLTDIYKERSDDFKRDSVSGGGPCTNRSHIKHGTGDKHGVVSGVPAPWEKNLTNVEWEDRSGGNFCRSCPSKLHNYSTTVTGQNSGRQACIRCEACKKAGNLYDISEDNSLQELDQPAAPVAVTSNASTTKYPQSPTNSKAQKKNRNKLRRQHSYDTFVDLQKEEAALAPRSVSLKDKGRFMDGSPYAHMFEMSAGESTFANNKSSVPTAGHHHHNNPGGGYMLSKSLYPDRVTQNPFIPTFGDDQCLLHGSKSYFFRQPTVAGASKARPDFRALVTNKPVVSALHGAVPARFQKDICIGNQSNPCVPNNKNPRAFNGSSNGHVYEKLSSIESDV

For CNC1(c2ccccc2Cl)CCCCC1=O (racemic) [(R,S)-ketamine], the “NMDA, PCP (%) radioligand displacement” value (NMDA, PCP) was 94%, the “NMDA, polyamine (%) radioligand displacement” value (NMDA, polyamine) was −16% and the “NMDA, MK-801(%) radioligand displacement” value (NMDA, MK-801) was 96%. The “NMDA, glutamate (%) radioligand displacement” value (NMDA, glutamate) was −5% and the “NMDA, glycine (%) radioligand displacement” value (NMDA, glycine) was 17%.
For O=C(O)c1cc(O)c2ccc(Cl)cc2n1 [7-CK, 7-chlorokynurenic acid], the “Effect on 10 μM NMDA-induced calcium response” value [1] is given as “completely abolished” and the “Effect on NMDAR current in rat cortical slices” value [2] is given as “completely blocked”.
For N[C@H](CCCP(=O)(O)O)C(=O)O [(2R)-amino-5-phosphonopentanoate], the “Effect on calcium response to NMDA + rapastinel + 7-CK” value ([1]; 100 μM co-infused) was “inhibited the calcium response”.
In the case of N[C@H](CO)C(=O)O [D-serine], the EC50 ([1]; read-out: EC50, [Ca2+]i mobilization (D-serine)) is reported as 290 nM.
For NCC(=O)O [Glycine, glycine], the “Enhancement of [3H] MK-801 binding at mutant receptors” value [3] was “failed to enhance”.
For O=C(O)/C(=C/c1c(C(=O)O)[nH]c2cc(Cl)cc(Cl)c12)c1ccccc1 [MDL], the “Block of NMDAR activation by 10 μM NMDA and 100 μM D-serine” value ([1]; 10 μM MDL, n = 5) was −98.5 ± 0.2% and the “Effect on 10 μM NMDA-induced calcium response” value [1] was “completely abolished”.
CN[C@H](CC(=O)O)C(=O)O [NMDA, N-methyl-D-aspartate] showed an EC50 ([1]; read-out: EC50, [Ca2+]i mobilization (NMDA)) of 2800 nM.
For CN[C@@]1(c2ccccc2Cl)CCCCC1=O [R-ketamine], the “NMDA, PCP (%) radioligand displacement” value (NMDA, PCP) was 88%, the “NMDA, polyamine (%) radioligand displacement” value (NMDA, polyamine) was 1% and the “NMDA, MK-801(%) radioligand displacement” value (NMDA, MK-801) was 89%. The “NMDA, glutamate (%) radioligand displacement” value (NMDA, glutamate) was 6% and the “NMDA, glycine (%) radioligand displacement” value (NMDA, glycine) was −5%.
Work on C[C@@H](O)[C@H](N)C(=O)N1CCC[C@H]1C(=O)N1CCC[C@H]1C(=O)N[C@H](C(N)=O)[C@@H](C)O [Rapastinel] (H-TPPT-NH2) yielded a level at time molar ([4]; brain (mPFC) microdialysate, 10 mg/kg) of roughly 30 nM, a Tmax ([4]; in vivo) of roughly 20 min and a half-life ([4]; in vivo) of roughly 20 min.
For CN[C@]1(c2ccccc2Cl)CCCCC1=O [S-ketamine], the “NMDA, PCP (%) radioligand displacement” value (NMDA, PCP) was 84%, the “NMDA, polyamine (%) radioligand displacement” value (NMDA, polyamine) was −17% and the “NMDA, MK-801(%) radioligand displacement” value (NMDA, MK-801) was 98%. For the same molecule, the “NMDA, glutamate (%) radioligand displacement” value (NMDA, glutamate) was −6%, the “NMDA, glycine (%) radioligand displacement” value (NMDA, glycine) was 0% and the IC50 ([1]; read-out: IC50, inhibition of NMDAR-mediated [Ca2+]i accumulation) was roughly 1000 nM.
With N[C@@H](CCC(=O)O)C(=O)O [glutamate] the “Receptor activation, % of 1 μM glutamate, mutated NR2B (R393E)” value [5] was 22.6 ± 1.2%.
